# Results published in ChEMBL document CHEMBL2157987, “Benzimidazole bearing oxadiazole and triazolo-thiadiazoles nucleus: design and synthesis as anticancer agents” (2012).
# Tests used:
# Format in all cases: functional
# PC-3 = assay: Cytotoxicity against human PC3 cells after 48 hrs by SRB assay; details: PC-3, 48 h
# How it was run: (§1)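 Five-dose NCI-60 panel screen: cells grown in RPMI 1640 with 5% FBS and 2 mM L-glutamine, preincubated 24 h at 37 °C, 5% CO2. Five 10-fold dilutions, 0.01–100 µM, applied for 48 h. Fixed with cold TCA (10% final), stained with 0.4% SRB, absorbance read at 515 nm. GI50, TGI and LC50 were taken from log concentration versus % growth curves using time-zero plates.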
# HCT-116 = assay: Cytotoxicity against human HCT116 cells after 48 hrs by SRB assay; details: HCT-116, 48 h; how it was run: as §1
# HOP-92 = assay: Cytotoxicity against human HOP92 cells after 48 hrs by SRB assay; details: HOP-92, 48 h; how it was run: as §1
# MCF7 = assay: Cytotoxicity against human MCF7 cells after 48 hrs by SRB assay; details: MCF7, 48 h; how it was run: as §1
# NCI-H522 = assay: Cytotoxicity against human NCI-H522 cells after 48 hrs by SRB assay; details: NCI-H522, 48 h; how it was run: as §1
# NCI-H322M = assay: Cytotoxicity against human NCI-H322M cells after 48 hrs by SRB assay; how it was run: as §1
# OVCAR-5 = assay: Cytotoxicity against human OVCAR5 cells after 48 hrs by SRB assay; details: OVCAR-5, 48 h; how it was run: as §1
# Hs-578T = assay: Cytotoxicity against human Hs578T cells after 48 hrs by SRB assay; how it was run: as §1
# HCC 2998 = assay: Cytotoxicity against human HCC2998 cells after 48 hrs by SRB assay; details: HCC 2998, 48 h; how it was run: as §1
# SF-295 = assay: Cytotoxicity against human SF295 cells after 48 hrs by SRB assay; details: SF-295, 48 h; how it was run: as §1
# NCI-H460 = assay: Cytotoxicity against human NCI-H460 cells after 48 hrs by SRB assay; details: NCI-H460, 48 h; how it was run: as §1
# MDA-MB-231 = assay: Cytotoxicity against human MDA-MB-231 cells after 48 hrs by SRB assay; details: MDA-MB-231, 48 h; how it was run: as §1
# SNB-75 = assay: Cytotoxicity against human SNB75 cells after 48 hrs by SRB assay; details: SNB-75, 48 h
# How it was run: (§2)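 Cells were grown in RPMI 1640 with 5% FBS and 2 mM L-glutamine, then held 24 h at 37 °C and 5% CO2 before dosing. TCA-fixed time-zero plates were kept. Compound was dissolved in DMSO and given at five 10-fold dilutions for 48 h. Cells were fixed with cold TCA (10% final), stained with 0.4% SRB and read at 515 nm. GI50, TGI and LC50 came from Ti/Tz/control growth formulas.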
# SNB-19 = assay: Cytotoxicity against human SNB19 cells after 48 hrs by SRB assay; details: SNB-19, 48 h; how it was run: as §2
# BT-549 = assay: Cytotoxicity against human BT549 cells after 48 hrs by SRB assay; details: BT-549, 48 h; how it was run: as §1
# CCRF-CEM = assay: Cytotoxicity against human CCRF-CEM cells after 48 hrs by SRB assay; how it was run: as §1
# SK-MEL-2 = assay: Cytotoxicity against human SK-MEL-2 cells after 48 hrs by SRB assay; details: SK-MEL-2, 48 h; how it was run: as §1
# M14 = assay: Cytotoxicity against human M14 cells after 48 hrs by SRB assay; details: M14, 48 h; how it was run: as §1
# LOX IMVI = assay: Cytotoxicity against human LOXIMVI cells after 48 hrs by SRB assay; how it was run: as §1
# SF-268 = assay: Cytotoxicity against human SF268 cells after 48 hrs by SRB assay; details: SF-268, 48 h; how it was run: as §1
# K562 = assay: Cytotoxicity against human K562 cells after 48 hrs by SRB assay; details: K562, 48 h; how it was run: as §1
# NCI-H23 = assay: Cytotoxicity against human NCI-H23 cells after 48 hrs by SRB assay; details: NCI-H23, 48 h; how it was run: as §1
# [1] = read-out: LC50 (the source's name)
# [2] = read-out: pLC50 (the source's name) (converted)
structure (smiles),measurement,setting,value
Nc1cc(Br)c(-c2nnc(CCC(=O)c3nc4ccccc4[nH]3)o2)c(Br)c1,GI50,PC-3,3.09 µM
same,LC50 (concentration killing 50% of cells),PC-3; read-out: LC50,> 100 µM
same,TGI,PC-3; read-out: TGI,> 100 µM
same,LC50 (concentration killing 50% of cells),PC-3; read-out: pLC50 (converted),> 100 µM
same,TGI,PC-3; read-out: pTGI,> 100 µM
same,GI50,HCT-116,8.32 µM
same,CC50,HCT-116; [1],> 100 µM
same,TGI,HCT-116; read-out: TGI,> 100 µM
same,CC50,HCT-116; [2],> 100 µM
same,TGI,HCT-116; read-out: pTGI,> 100 µM
same,GI50,HOP-92,0.501 µM
same,CC50,HOP-92; [1],> 100 µM
same,TGI,HOP-92; read-out: TGI,19.9 µM
same,CC50,HOP-92; [2],> 100 µM
same,TGI,HOP-92; read-out: pTGI (converted),20 µM
same,GI50,MCF7,3.09 µM
same,CC50,MCF7; [1],> 100 µM
same,TGI,MCF7; read-out: TGI,> 100 µM
same,CC50,MCF7; [2],> 100 µM
same,TGI,MCF7; read-out: pTGI,> 100 µM
same,GI50,NCI-H522,2.88 µM
same,CC50,NCI-H522; [1],> 100 µM
same,TGI,NCI-H522; read-out: TGI,16.9 µM
same,CC50,NCI-H522; [2],> 100 µM
same,TGI,NCI-H522; read-out: pTGI (converted),17 µM
same,GI50,NCI-H322M,8.13 µM
same,CC50,NCI-H322M; [1],> 100 µM
same,TGI,NCI-H322M; read-out: TGI,> 100 µM
same,CC50,NCI-H322M; [2],> 100 µM
same,TGI,NCI-H322M; read-out: pTGI,> 100 µM
same,GI50,OVCAR-5,29.5 µM
same,LC50,OVCAR-5; read-out: LC50,> 100 µM
same,TGI,OVCAR-5; read-out: TGI,> 100 µM
same,LC50,OVCAR-5; read-out: pLC50 (converted),> 100 µM
same,TGI,OVCAR-5; read-out: pTGI,> 100 µM
same,GI50,Hs-578T,3.72 µM
same,CC50,Hs-578T; [1],> 100 µM
same,TGI,Hs-578T; read-out: TGI,31.7 µM
same,CC50,Hs-578T; [2],> 100 µM
same,TGI,Hs-578T; read-out: pTGI (converted),31.6 µM
same,GI50,HCC 2998,11 µM
same,CC50,HCC 2998; [1],> 100 µM
same,TGI,HCC 2998; read-out: TGI,42.5 µM
same,CC50,HCC 2998; [2],> 100 µM
same,TGI,HCC 2998; read-out: pTGI (converted),42.7 µM
same,GI50,SF-295,9.77 µM
same,CC50,SF-295; [1],> 100 µM
same,TGI,SF-295; read-out: TGI,35.6 µM
same,CC50,SF-295; [2],> 100 µM
same,TGI,SF-295; read-out: pTGI (converted),35.5 µM
same,GI50,NCI-H460,3.98 µM
same,CC50,NCI-H460; [1],> 100 µM
same,TGI,NCI-H460; read-out: TGI,20.1 µM
same,CC50,NCI-H460; [2],> 100 µM
same,TGI,NCI-H460; read-out: pTGI (converted),20 µM
same,GI50,MDA-MB-231,10.2 µM
same,LC50,MDA-MB-231; read-out: LC50,> 100 µM
same,TGI,MDA-MB-231; read-out: TGI,86.8 µM
same,LC50,MDA-MB-231; read-out: pLC50 (converted),> 100 µM
same,TGI,MDA-MB-231; read-out: pTGI (converted),87.1 µM
same,GI50,SNB-75,2.95 µM
same,CC50,SNB-75; [1],> 100 µM
same,TGI,SNB-75; read-out: TGI,20.5 µM
same,CC50,SNB-75; [2],> 100 µM
same,TGI,SNB-75; read-out: pTGI (converted),20.4 µM
same,GI50,SNB-19,20 µM
same,CC50,SNB-19; [1],> 100 µM
same,TGI,SNB-19; read-out: TGI,> 100 µM
same,CC50,SNB-19; [2],> 100 µM
same,TGI,SNB-19; read-out: pTGI,> 100 µM
same,GI50,BT-549,6.76 µM
same,CC50,BT-549; [1],> 100 µM
same,TGI,BT-549; read-out: TGI,> 100 µM
same,CC50,BT-549; [2],> 100 µM
same,TGI,BT-549; read-out: pTGI,> 100 µM
same,GI50,CCRF-CEM,3.8 µM
same,CC50,CCRF-CEM; [1],> 100 µM
same,TGI,CCRF-CEM; read-out: TGI,> 100 µM
same,CC50,CCRF-CEM; [2],> 100 µM
same,TGI,CCRF-CEM; read-out: pTGI,> 100 µM
same,GI50,SK-MEL-2,4.27 µM
same,CC50,SK-MEL-2; [1],> 100 µM
same,TGI,SK-MEL-2; read-out: TGI,> 100 µM
same,CC50,SK-MEL-2; [2],> 100 µM
same,TGI,SK-MEL-2; read-out: pTGI,> 100 µM
same,GI50,M14,17.4 µM
same,CC50,M14; [1],> 100 µM
same,TGI,M14; read-out: TGI,55.5 µM
same,CC50,M14; [2],> 100 µM
same,TGI,M14; read-out: pTGI (converted),55 µM
same,GI50,LOX IMVI,3.24 µM
same,CC50,LOX IMVI; [1],> 100 µM
same,TGI,LOX IMVI; read-out: TGI,46.4 µM
same,CC50,LOX IMVI; [2],> 100 µM
same,TGI,LOX IMVI; read-out: pTGI (converted),46.8 µM
same,GI50,SF-268,5.13 µM
same,CC50,SF-268; [1],> 100 µM
same,TGI,SF-268; read-out: TGI,81.6 µM
same,CC50,SF-268; [2],> 100 µM
same,TGI,SF-268; read-out: pTGI (converted),81.3 µM
same,GI50,K562,2.88 µM
same,CC50,K562; [1],> 100 µM
same,TGI,K562; read-out: TGI,> 100 µM
same,CC50,K562; [2],> 100 µM
same,TGI,K562; read-out: pTGI,> 100 µM
same,GI50,NCI-H23,3.24 µM
same,CC50,NCI-H23; [1],> 100 µM
same,TGI,NCI-H23; read-out: TGI,36.4 µM
same,CC50,NCI-H23; [2],> 100 µM
same,TGI,NCI-H23; read-out: pTGI (converted),36.3 µM
